According to ChEMBL document CHEMBL1126834, “Chemistry, binding affinities, and behavioral properties of a new class of "antineophobic" mitochondrial DBI receptor complex (mDRC) ligands” (J Med Chem, 1993):

Columns and labels:
[1] = target: T1, Gastrin/cholecystokinin type B receptor (Rattus norvegicus, UniProt P30553); assay: Inhibitory activity by measuring its ability to displace [3H]L-365260 from cholecystokinin receptor in rat brain; type: tissue-based
T1 sequence (P30553 whole entry): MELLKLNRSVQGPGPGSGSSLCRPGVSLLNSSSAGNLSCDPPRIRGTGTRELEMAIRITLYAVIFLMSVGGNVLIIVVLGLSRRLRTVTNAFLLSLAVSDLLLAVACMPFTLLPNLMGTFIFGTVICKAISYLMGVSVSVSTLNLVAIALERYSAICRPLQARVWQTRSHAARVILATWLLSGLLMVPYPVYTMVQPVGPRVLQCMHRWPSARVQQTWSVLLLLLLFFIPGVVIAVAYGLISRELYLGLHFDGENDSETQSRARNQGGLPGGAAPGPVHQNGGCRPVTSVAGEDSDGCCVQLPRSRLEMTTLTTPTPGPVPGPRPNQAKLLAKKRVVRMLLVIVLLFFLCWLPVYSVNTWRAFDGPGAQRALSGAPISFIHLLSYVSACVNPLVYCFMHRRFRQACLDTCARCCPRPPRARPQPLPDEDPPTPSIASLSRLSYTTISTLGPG

[2] = Tested for inhibitory activity by measuring its ability to displace [3H]AMPA from glutamate (non-NMDA) receptor in rat brain; type: tissue-based
[3] = target: Adrenergic receptor alpha; assay: Inhibitory activity by measuring its ability to displace [3H]WB-4101 from alpha-adrenergic receptor in rat brain; type: tissue-based
Glutamate NMDA receptor = assay: Inhibitory activity by measuring its ability to displace [3H]-MK-801 from glutamate(NMDA) receptor in rat brain; type: tissue-based
[4] = target: GABA-A receptor; anion channel; assay: Inhibitory activity at GABA A receptor, measured by the ability to displace [35S]TBPS from GABA A receptor in rat brain; type: tissue-based
[5] = Inhibitory activity at GABA B receptor, measured by the ability to displace [3H]baclofen from GABA B receptor in rat brain; type: tissue-based
[6] = target: GABA-A receptor; anion channel; assay: Inhibitory activity at GABA A receptor, measured by the ability to displace [3H]zolpidem from GABA A receptor in rat brain; type: tissue-based
[7] = target: Adrenergic receptor alpha; assay: Inhibitory activity by measuring its ability to displace [3H]clonidine from alpha-adrenergic receptor in rat brain; type: tissue-based
Cannabinoid receptor 1 = Cannabinoid receptor 1 (Rattus norvegicus, UniProt P20272); assay: Inhibitory activity, measured by displacement [3H]CP-55940 from cannabinoid receptor (CB1) in rat brain; type: tissue-based
[8] = target: GABA-A receptor; anion channel; assay: Inhibitory activity at GABA A receptor, measured by the ability to displace [3H]flumazenil from GABA A receptor in rat brain; type: tissue-based
[9] = Inhibitory activity by measuring its ability to displace [3H]glycine from glycine receptor in rat brain; type: tissue-based
[10] = Inhibitory activity by measuring its ability to displace [3H]spiperone from dopamine or serotonin 5-HT-1 receptors in rat brain; type: tissue-based
Translocator protein = Translocator protein (Rattus norvegicus, UniProt P16257); assay: Binding affinity against mitochondrial DBI complex (peripheral benzodiazepine receptor) using primary cultures of glial cells
Method in brief: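 Glia from cerebella of 8-day-old Sprague–Dawley rat pups, trypsin-dissociated and grown 14 days (~95% astroglia). Cells lysed in 50 mM Hepes pH 7.4, 4 μg protein per tube. Incubated with [3H]4'-chlorodiazepam and competitor for 90 min at 4 °C, then filtered. Nonspecific binding defined with 10 μM 4'-chlorodiazepam. Triplicate competition curves; IC50 by nonlinear regression, converted to Ki (Bylund–Yamamura).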

Adrenergic receptor beta = Adrenergic receptor beta (Rattus norvegicus, UniProt P18090+P10608+P26255); assay: Inhibitory activity by measuring its ability to displace [125I]pindolol from beta-adrenergic receptor in rat brain; type: tissue-based
[11] = target: GABA-A receptor; anion channel; assay: Inhibitory activity at GABA A receptor, measured by the ability to displace [3H]GABA from GABA A receptor in rat brain; type: tissue-based

Cannabinoid receptor 1, sequence (P20272 whole entry): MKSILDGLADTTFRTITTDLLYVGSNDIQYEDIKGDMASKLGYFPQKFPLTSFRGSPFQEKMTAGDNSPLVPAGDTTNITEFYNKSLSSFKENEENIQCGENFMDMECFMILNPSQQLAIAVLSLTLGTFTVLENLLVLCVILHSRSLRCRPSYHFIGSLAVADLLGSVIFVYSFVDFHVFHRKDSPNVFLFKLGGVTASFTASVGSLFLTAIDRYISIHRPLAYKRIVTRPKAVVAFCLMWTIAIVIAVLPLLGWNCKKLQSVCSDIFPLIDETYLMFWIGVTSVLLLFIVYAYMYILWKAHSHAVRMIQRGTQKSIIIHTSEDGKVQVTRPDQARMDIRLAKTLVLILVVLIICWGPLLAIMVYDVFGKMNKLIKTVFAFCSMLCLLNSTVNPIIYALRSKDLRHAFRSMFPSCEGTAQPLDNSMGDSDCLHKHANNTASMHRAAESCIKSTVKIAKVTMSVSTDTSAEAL
Translocator protein, sequence (P16257 whole entry, looked up): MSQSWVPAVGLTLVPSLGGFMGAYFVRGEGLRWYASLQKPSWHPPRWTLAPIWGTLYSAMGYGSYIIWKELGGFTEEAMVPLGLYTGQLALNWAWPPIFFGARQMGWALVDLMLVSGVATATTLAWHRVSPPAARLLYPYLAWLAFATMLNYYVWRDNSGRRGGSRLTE

SMILES | IC50 [1] | IC50 [2] | IC50 [3] | IC50 (Glutamate NMDA receptor) | IC50 [4] | IC50 [5] | IC50 [6] | IC50 [7] | IC50 (Cannabinoid receptor 1) | IC50 [8] | IC50 [9] | IC50 [10] | Ki (Translocator protein) | IC50 (Adrenergic receptor beta) | IC50 [11]
CCCCCCN(CCCCCC)C(=S)Cc1c(-c2ccc(F)cc2)[nH]c2ccccc12 | > 1 µM | > 1 µM | > 1 µM | > 1 µM | > 1 µM | > 1 µM | > 1 µM | > 1 µM | > 1 µM | > 1 µM | > 1 µM | > 1 µM | > 1 µM | > 1 µM | > 1 µM
CCCN(CCC)C(=O)Cc1c(-c2ccc(Cl)cc2)[nH]c2ccccc12 | > 1 µM | > 1 µM | > 1 µM | > 1 µM | > 1 µM | > 1 µM | > 1 µM | > 1 µM | > 1 µM | > 1 µM | > 1 µM | > 1 µM | 0.066 µM | > 1 µM | > 1 µM
CCCN(CCC)C(=O)C(C)c1c(-c2ccc(Cl)cc2)[nH]c2ccccc12 (centres undefined) | > 1 µM | > 1 µM | > 1 µM | > 1 µM | > 1 µM | > 1 µM | > 1 µM | > 1 µM | > 1 µM | > 1 µM | > 1 µM | > 1 µM | 0.8 µM | > 1 µM | > 1 µM
CCCN(CCC)C(=O)Cc1c(-c2cccs2)[nH]c2ccc(Cl)cc12 | > 1 µM | > 1 µM | > 1 µM | > 1 µM | > 1 µM | > 1 µM | > 1 µM | > 1 µM | > 1 µM | > 1 µM | > 1 µM | > 1 µM | 0.078 µM | > 1 µM | > 1 µM
O=C1Cc2c([nH]c3ccccc23)-c2ccccc2N1 [PAULLONE] | > 1 µM | > 1 µM | > 1 µM | > 1 µM | > 1 µM | > 1 µM | > 1 µM | > 1 µM | > 1 µM | > 1 µM | > 1 µM | > 1 µM |  | > 1 µM | > 1 µM

More lines, now with the values ahead:

IC50 [1] | IC50 [2] | IC50 [3] | IC50 (Glutamate NMDA receptor) | IC50 [4] | IC50 [5] | IC50 [6] | IC50 [7] | IC50 (Cannabinoid receptor 1) | IC50 [8] | IC50 [9] | IC50 [10] | Ki (Translocator protein) | IC50 (Adrenergic receptor beta) | IC50 [11] | SMILES
> 1 µM | > 1 µM | > 1 µM | > 1 µM | > 1 µM | > 1 µM | > 1 µM | > 1 µM | > 1 µM | > 1 µM | > 1 µM | > 1 µM | 0.211 µM | > 1 µM | > 1 µM | CCCN(CCC)C(=O)Cc1c(-c2ccccc2)[nH]c2c(F)cccc12
> 1 µM | > 1 µM | > 1 µM | > 1 µM | > 1 µM | > 1 µM | > 1 µM | > 1 µM | > 1 µM | > 1 µM | > 1 µM | > 1 µM | 0.1 µM | > 1 µM | > 1 µM | CCCN(CCC)C(=O)Cc1c(-c2ccccc2)[nH]c2ccccc12
> 1 µM | > 1 µM | > 1 µM | > 1 µM | > 1 µM | > 1 µM | > 1 µM | > 1 µM | > 1 µM | > 1 µM | > 1 µM | > 1 µM | 0.328 µM | > 1 µM | > 1 µM | CCCN(CCC)C(=O)Cc1c2n(c3ccccc13)CCCc1ccccc1-2
